≈ marks a conversion by molar mass, not a printed value. Calls of active or inactive are those of the source. The rule behind the calls is not given here.
How the values were obtained:
[1] = test system: Escherichia coli; test: Antibacterial activity against Escherichia coli isolate ARS3 carrying pARS3 by agar dilution method; assay type: functional
How it was run: (§1)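 Minimal inhibitory concentration (MIC) by agar dilution on Mueller-Hinton agar, following the CLSI protocol. Strains were routinely grown in LB broth at 37°C with shaking.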

[2] = test system: Escherichia coli; test: Antibacterial activity against Escherichia coli CSH-2 carrying Escherichia coli ARS3 pARS3 by agar dilution method; assay type: functional; how it was run: as §1
[3] = test system: Escherichia coli; test: Antibacterial activity against Escherichia coli CSH-2 by agar dilution method; assay type: functional; how it was run: as §1
[4] = test system: Escherichia coli; test: Antibacterial activity against Escherichia coli JM109 carrying pMCL-BE by agar dilution method; assay type: functional; how it was run: as §1
[5] = test system: Escherichia coli; test: Antibacterial activity against Escherichia coli JM109 carrying pMCL210 by agar dilution method; assay type: functional; how it was run: as §1
[6] = test system: Nucleic Acid; test: Binding affinity to 16S rRNA G1494(N7) position in wild type Escherichia coli JM109 30S sunit at 100 uM by footprint assay; assay type: nucleic-acid assay
How it was run: (§2)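 Aminoglycoside (1–1,000 μM final) was added, 37°C 30 min, then ice 10 min. DMS modification followed at 37°C for 10 min, then quench and rRNA extraction. G1494 protection was read by primer extension.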

[7] = test system: Nucleic Acid; test: Binding affinity to 16S rRNA G1494(N7) position in wild type Escherichia coli JM109 30S sunit at 1000 uM by footprint assay; assay type: nucleic-acid assay; how it was run: as §2
[8] = test system: Nucleic Acid; test: Binding affinity to 16S rRNA G1494(N7) position in A1408-methylated Escherichia coli JM109 30S sunit at 100 uM by footprint assay; assay type: nucleic-acid assay; how it was run: as §2
[9] = test system: Nucleic Acid; test: Binding affinity to 16S rRNA G1494(N7) position in A1408-methylated Escherichia coli JM109 30S sunit at 1000 uM by footprint assay; assay type: nucleic-acid assay; how it was run: as §2
[10] = test system: Nucleic Acid; test: Binding affinity to 16S rRNA G1494(N7) position in A1408-methylated Escherichia coli JM109 30S sunit by footprint assay; assay type: nucleic-acid assay
How it was run: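 Aminoglycoside added (final 1 μM to 1,000 μM) for 30 min at 37°C, then 10 min on ice. DMS probing for 10 min at 37°C. The G1494 footprint was read by reverse-transcriptase primer extension.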

[11] = test system: Escherichia coli; test: Antibacterial activity against Escherichia coli (DE3)pLysS carrying pCold-IV by microdilution susceptibility test; assay type: functional
[12] = test system: Escherichia coli; test: Antibacterial activity against Escherichia coli (DE3)pLysS carrying pCold-NpmA by microdilution susceptibility test; assay type: functional

Compound	MIC [1]	MIC [2]	MIC [3]	MIC [4]	MIC [5]	Activity [6]	Activity [7]	Activity [8]	Activity [9]	Activity [10]	MIC [11]	MIC [12]
CN[C@@H]1[C@H](O[C@H]2[C@H](O[C@H]3[C@H](O)[C@@H](O)[C@H](N=C(N)N)[C@@H](O)[C@@H]3N=C(N)N)O[C@@H](C)[C@]2(O)C=O)O[C@@H](CO)[C@H](O)[C@H]1O [STREPTOMYCIN]	128 µg/mL (≈ 220 µM)	32 µg/mL (≈ 55 µM)	1 µg/mL (≈ 1.72 µM)	1 µg/mL (≈ 1.72 µM)	1 µg/mL (≈ 1.72 µM)	–	–	–	–	–	–	–
NCC[C@H](O)C(=O)N[C@@H]1C[C@H](N)[C@@H](O[C@H]2O[C@H](CN)[C@@H](O)[C@H](O)[C@H]2O)[C@H](O)[C@H]1O[C@H]1O[C@H](CO)[C@@H](O)[C@H](N)[C@H]1O [AMIKACIN]	256 µg/mL (≈ 437 µM)	16 µg/mL (≈ 27.3 µM)	0.13 µg/mL (≈ 0.222 µM)	32 µg/mL (≈ 54.6 µM)	0.5 µg/mL (≈ 0.854 µM)	–	–	–	–	–	–	–
CN[C@@H]1[C@H](O)[C@H](NC)[C@H]2O[C@@]3(O)C(=O)C[C@@H](C)O[C@H]3O[C@@H]2[C@H]1O [SPECTINOMYCIN]	> 256 µg/mL	> 256 µg/mL	16 µg/mL (≈ 48.1 µM)	16 µg/mL (≈ 48.1 µM)	16 µg/mL (≈ 48.1 µM)	–	–	–	–	–	–	–
NC[C@H]1O[C@H](O[C@H]2[C@H](O[C@@H]3O[C@H](CO)[C@@H](O)[C@H]3O)[C@@H](O)[C@H](N)C[C@@H]2N)[C@H](N)[C@@H](O)[C@@H]1O [RIBOSTAMYCIN]	> 256 µg/mL	> 256 µg/mL	0.25 µg/mL (≈ 0.55 µM)	> 256 µg/mL	0.5 µg/mL (≈ 1.1 µM)	Active	Active	inactive	inactive	–	–	–
CN[C@@H]1[C@@H](O)[C@@H](O[C@@H]2[C@@H](O)[C@H](O[C@H]3OC(CN)=CC[C@H]3N)[C@@H](N)C[C@H]2N)OC[C@]1(C)O [SISOMICIN]	> 256 µg/mL	> 256 µg/mL	≤ 0.06 µg/mL	256 µg/mL (≈ 572 µM)	0.13 µg/mL (≈ 0.29 µM)	–	–	–	–	–	–	–
CCN[C@@H]1C[C@H](N)[C@@H](O[C@H]2OC(CN)=CC[C@H]2N)[C@H](O)[C@H]1O[C@H]1OC[C@](C)(O)[C@H](NC)[C@H]1O [NETILMICIN]	> 256 µg/mL	> 256 µg/mL	≤ 0.06 µg/mL	> 256 µg/mL	0.13 µg/mL (≈ 0.273 µM)	–	–	–	–	–	–	–
NC[C@@H]1O[C@H](O[C@H]2[C@@H](O)[C@H](O[C@@H]3[C@@H](O)[C@H](N)C[C@H](N)[C@H]3O[C@H]3O[C@H](CO)[C@@H](O)[C@H](O)[C@H]3N)O[C@@H]2CO)[C@H](N)[C@@H](O)[C@@H]1O [PAROMOMYCIN]	64 µg/mL (≈ 104 µM)	4 µg/mL (≈ 6.5 µM)	0.5 µg/mL (≈ 0.812 µM)	4 µg/mL (≈ 6.5 µM)	1 µg/mL (≈ 1.62 µM)	–	–	–	–	–	–	–
NC[C@@H]1O[C@H](O[C@H]2[C@@H](O)[C@H](O[C@@H]3[C@@H](O)[C@H](N)C[C@H](N)[C@H]3O[C@H]3O[C@H](CO)[C@@H](O)C[C@H]3N)O[C@@H]2CO)[C@H](N)[C@@H](O)[C@@H]1O[C@H]1O[C@H](CO)[C@@H](O)[C@H](O)[C@@H]1O [LIVIDOMYCIN]	256 µg/mL (≈ 336 µM)	16 µg/mL (≈ 21 µM)	0.5 µg/mL (≈ 0.656 µM)	32 µg/mL (≈ 42 µM)	2 µg/mL (≈ 2.63 µM)	–	–	–	–	–	–	–
NC[C@H]1O[C@H](O[C@H]2[C@H](O)[C@@H](O[C@H]3O[C@H](CO)[C@@H](O)[C@H](N)[C@H]3O)[C@H](N)C[C@@H]2N)[C@H](O)[C@@H](O)[C@@H]1O [KANAMYCIN]	> 256 µg/mL	> 256 µg/mL	0.25 µg/mL (≈ 0.516 µM)	> 256 µg/mL	0.5 µg/mL (≈ 1.03 µM)	–	–	–	–	–	–	–
GENTAMICIN	> 256 µg/mL	128 µg/mL	< 0.06 µg/mL	16 µg/mL	0.13 µg/mL	Active	Active	inactive	inactive	Dose-dependent effect	–	–
NC[C@@H]1O[C@H](O[C@H]2[C@@H](O)[C@H](O[C@@H]3[C@@H](O)[C@H](N)C[C@H](N)[C@H]3O[C@H]3O[C@H](CN)[C@@H](O)[C@H](O)[C@H]3N)O[C@@H]2CO)[C@H](N)[C@@H](O)[C@@H]1O [FRAMYCETIN]	> 256 µg/mL	64 µg/mL (≈ 104 µM)	0.13 µg/mL (≈ 0.212 µM)	64 µg/mL (≈ 104 µM)	0.25 µg/mL (≈ 0.407 µM)	Active	Active	inactive	inactive	–	–	–
NCC[C@H](O)C(=O)N[C@@H]1C[C@H](N)[C@@H](O[C@H]2O[C@H](CN)CC[C@H]2N)[C@H](O)[C@H]1O[C@H]1O[C@H](CO)[C@@H](O)[C@H](N)[C@H]1O [ARBEKACIN]	64 µg/mL (≈ 116 µM)	4 µg/mL (≈ 7.24 µM)	0.13 µg/mL (≈ 0.235 µM)	4 µg/mL (≈ 7.24 µM)	0.25 µg/mL (≈ 0.452 µM)	–	–	–	–	–	–	–
CN[C@H]1C[C@@H](N)[C@H](O)[C@@H](O[C@@H]2O[C@H](CO)[C@H](O)[C@H]3O[C@@]4(O[C@H]23)O[C@H]([C@H](N)CO)[C@H](O)[C@H](O)[C@H]4O)[C@@H]1O	128 µg/mL (≈ 243 µM)	16 µg/mL (≈ 30.3 µM)	16 µg/mL (≈ 30.3 µM)	32 µg/mL (≈ 60.7 µM)	32 µg/mL (≈ 60.7 µM)	–	–	–	–	–	–	–
NC[C@@H]1CC[C@@H](N)[C@@H](O[C@H]2[C@H](O)[C@@H](O[C@H]3O[C@H](CO)[C@@H](O)[C@H](N)[C@H]3O)[C@H](N)C[C@@H]2N)O1 [DIBEKACIN]	> 256 µg/mL	128 µg/mL (≈ 283 µM)	0.13 µg/mL (≈ 0.288 µM)	128 µg/mL (≈ 283 µM)	0.25 µg/mL (≈ 0.554 µM)	–	–	–	–	–	–	–
CN[C@@H]1[C@@H](O[C@H]2O[C@H](CO)[C@@H](N)[C@H](O)[C@H]2O)OC2C[C@@H](N)[C@@H](O[C@H]3[C@H](O)[C@@H](O)[C@H](N)C[C@@H]3N)OC2[C@@H]1O (stereo not given in full) [APRAMYCIN]	> 256 µg/mL	> 256 µg/mL	1 µg/mL (≈ 1.85 µM)	> 256 µg/mL	2 µg/mL (≈ 3.71 µM)	–	–	–	–	–	3.9 µg/mL (≈ 7.23 µM)	> 1000 µg/mL
CN[C@@H]1[C@@H](O)[C@@H](O[C@@H]2[C@@H](O)[C@H](O[C@H]3O[C@H](CN)[C@@H](O)[C@H](O)[C@H]3O)[C@@H](N)C[C@H]2NC(=O)[C@@H](O)CN)OC[C@]1(C)O [ISEPAMICIN]	> 256 µg/mL	64 µg/mL (≈ 112 µM)	0.13 µg/mL (≈ 0.228 µM)	128 µg/mL (≈ 225 µM)	0.13 µg/mL (≈ 0.228 µM)	–	–	–	–	–	–	–
NC[C@H]1O[C@H](O[C@H]2[C@H](O)[C@@H](O[C@H]3O[C@H](CO)[C@@H](O)[C@H](N)[C@H]3O)[C@H](N)C[C@@H]2N)[C@H](N)C[C@@H]1O [TOBRAMYCIN]	> 256 µg/mL	128 µg/mL (≈ 274 µM)	≤ 0.06 µg/mL	128 µg/mL (≈ 274 µM)	0.13 µg/mL (≈ 0.278 µM)	–	–	–	–	–	–	–

Reference: ChEMBL document CHEMBL1152454, “Novel plasmid-mediated 16S rRNA m1A1408 methyltransferase, NpmA, found in a clinically isolated Escherichia coli strain resistant to structurally diverse aminoglycosides” (2007)
